Assay [1] deals with Mus musculus. Kind of assay: Decrease in Swiss-Webster mouse brain arachidonic acid level at 10 mg/kg, ip. Set-up: dose 10 mg/kg. The assay is classed as functional, organism-based. The gist of the method: (§1)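 Mice received single intraperitoneal doses (10 or 100 mg/kg). Brain levels of 2-AG and arachidonic acid were then measured. Values are mean ± S.D., n=3 mice per treatment group.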

In assay [2] the test system is Mus musculus. Kind of assay: Increase in Swiss-Webster mouse brain 2-arachidonoylglycerol level at 100 mg/kg, ip. The class given is functional, organism-based. Details: dose 100 mg/kg. The gist of the method:
as §1

Assay [3] has as its target T1, Fatty-acid amide hydrolase 1 (Mus musculus, UniProt O08914).
T1 sequence (O08914 whole entry): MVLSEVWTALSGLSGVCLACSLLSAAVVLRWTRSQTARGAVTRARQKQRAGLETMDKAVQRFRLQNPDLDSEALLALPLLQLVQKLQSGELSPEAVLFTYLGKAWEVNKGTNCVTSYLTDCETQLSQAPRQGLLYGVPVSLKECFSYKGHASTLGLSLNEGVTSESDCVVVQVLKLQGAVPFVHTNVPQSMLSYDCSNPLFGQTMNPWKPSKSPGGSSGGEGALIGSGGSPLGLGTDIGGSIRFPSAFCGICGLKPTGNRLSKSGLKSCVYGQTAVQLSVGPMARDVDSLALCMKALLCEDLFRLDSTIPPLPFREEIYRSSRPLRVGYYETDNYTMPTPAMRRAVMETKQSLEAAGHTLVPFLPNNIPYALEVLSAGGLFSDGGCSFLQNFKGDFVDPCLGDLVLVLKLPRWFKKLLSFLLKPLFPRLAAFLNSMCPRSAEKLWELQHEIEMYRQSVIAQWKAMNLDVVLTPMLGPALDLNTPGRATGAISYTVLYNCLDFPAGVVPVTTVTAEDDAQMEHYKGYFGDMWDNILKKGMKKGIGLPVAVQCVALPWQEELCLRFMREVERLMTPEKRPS
Kind of assay: Inhibition of FAAH-mediated [3H]anandamide hydrolysis in mouse brain. The assay is classed as tissue-based.

For assay [4], the system named is Mus musculus. Kind of assay: Increase in Swiss-Webster mouse brain 2-arachidonoylglycerol level at 10 mg/kg, ip. The assay is classed as functional, organism-based. Details: dose 10 mg/kg. Put shortly:
as §1

Assay [5] deals with Mus musculus. Kind of assay: Decrease in Swiss-Webster mouse brain arachidonic acid level at 100 mg/kg, ip. The assay is classed as functional, organism-based. Set-up: dose 100 mg/kg. Put shortly:
as §1

Assay [6] has as its system Mus musculus. Description: Modulation of cataleptic behavior in Swiss-Webster mouse assessed as >10 sec latency along with flattened posture and open eyes at 10 mg/kg, ip by bar test. The class given is functional, organism-based. Details: dose 10 mg/kg. The gist of the method: (§2)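 Mice were given an intraperitoneal dose of 10 or 100 mg/kg and scored for catalepsy by bar test. A cannabinoid response was a latency >10 s, plus a qualitatively flattened posture and remaining motionless with eyes open. n=3 mice per treatment group, mean ± S.D.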

A further assay concerns the target T2, Monoglyceride lipase (Mus musculus, UniProt O35678).
T2 sequence (O35678 whole entry): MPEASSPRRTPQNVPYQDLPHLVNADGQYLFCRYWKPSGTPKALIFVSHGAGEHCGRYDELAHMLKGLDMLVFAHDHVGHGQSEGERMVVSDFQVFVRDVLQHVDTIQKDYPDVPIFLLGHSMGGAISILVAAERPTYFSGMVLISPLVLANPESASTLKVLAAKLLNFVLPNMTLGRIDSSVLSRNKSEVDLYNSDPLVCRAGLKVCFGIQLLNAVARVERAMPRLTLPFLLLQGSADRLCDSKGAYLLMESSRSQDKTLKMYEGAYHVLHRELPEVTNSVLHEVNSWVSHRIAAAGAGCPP
Description: Inhibition of MAGL-mediated 2-arachidonoylglycerol hydrolysis in mouse brain. The assay is classed as tissue-based.

Assay [7] has as its system Mus musculus. Description: Modulation of cataleptic behavior in Swiss-Webster mouse assessed as >10 sec latency along with flattened posture at 100 mg/kg, ip by bar test. The assay is classed as functional, organism-based. Set-up: dose 100 mg/kg. Put shortly: as §2
A further assay has as its target Cannabinoid receptor 1 (Mus musculus, UniProt P47746). Description: Displacement of [3H]CP-55940 from CB1 receptor in mouse brain. The class given is tissue-based. (Displacement assays read how much labelled ligand stays bound in the presence of the test substance.)
Assay [8] concerns the target Cannabinoid receptor 1 (Mus musculus) (UniProt P47746). Kind of assay: Displacement of [3H]CP-55940 from CB1 receptor in mouse brain at 100 nM. The assay is classed as tissue-based.
Assay [9] has the same target. Kind of assay: Displacement of [3H]CP-55940 from mouse CB1 receptor expressed in HEK293 cells up to 100,000 nM. The class given is cell-based.

Structures are written as SMILES. Activity calls are given as the source filed them. The calls are words filed in the database; no cut-off is given here.

For eight molecules, Activity, IC50 and Bmax results are on record in ChEMBL document CHEMBL1151798, “Monoacylglycerol lipase regulates 2-arachidonoylglycerol action and arachidonic acid levels” (Bioorg Med Chem Lett, 2008).

Sequence of Cannabinoid receptor 1 (P47746 whole entry): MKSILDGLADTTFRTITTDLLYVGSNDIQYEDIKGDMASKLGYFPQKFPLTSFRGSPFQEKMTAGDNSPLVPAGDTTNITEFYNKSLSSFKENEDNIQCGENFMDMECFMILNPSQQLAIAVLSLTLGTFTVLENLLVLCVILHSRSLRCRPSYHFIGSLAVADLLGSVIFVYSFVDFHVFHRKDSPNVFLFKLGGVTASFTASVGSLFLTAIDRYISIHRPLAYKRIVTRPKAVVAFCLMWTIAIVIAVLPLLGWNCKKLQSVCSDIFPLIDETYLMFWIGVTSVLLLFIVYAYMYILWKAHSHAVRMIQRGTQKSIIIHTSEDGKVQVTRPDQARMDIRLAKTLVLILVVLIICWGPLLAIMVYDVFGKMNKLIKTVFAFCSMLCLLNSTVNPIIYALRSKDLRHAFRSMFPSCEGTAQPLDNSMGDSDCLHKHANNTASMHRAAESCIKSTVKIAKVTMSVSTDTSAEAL
Sequence of Cannabinoid receptor 1 (Mus musculus) (P47746 whole entry): as above

Broadly, the IC50 is the midpoint of a concentration-inhibition curve. Higher therefore signals weaker potency in that assay. As for `CCCCCCCCS(=O)(=O)F`, the outcome with Mus musculus [1], with Mus musculus [2], in the assay on Mus musculus [4], in the assay on Mus musculus [5], with Mus musculus [6] and with Mus musculus [7] was Active. In addition, the IC50 came to 1.9 nM in [3] and 140 nM on Monoglyceride lipase.

On to `CCCCCCCCCCCCP(=O)(OCC)Oc1ccc(C#N)cc1` (stereo not drawn), for which the result in the assay with Mus musculus [1], with Mus musculus [2], with Mus musculus [4], in the assay on Mus musculus [5], with Mus musculus [6] and in the assay on Mus musculus [7] was Active. The results for the IC50 (in [3]; on Cannabinoid receptor 1; at Monoglyceride lipase) were 12 nM, 4 nM and 0.07 nM, respectively.

With `CCOP(=O)(OCC)Oc1ccc([N+](=O)[O-])cc1` [PARAOXON], the values for the IC50 (in assay [3]; on Cannabinoid receptor 1; at Monoglyceride lipase) were 540 nM, 1200 nM and 2300 nM, respectively.

For `CCCCCCCCCSP1(=O)OCc2ccccc2O1` (stereo not drawn), the IC50 was 0.15 nM in assay [3] and 0.31 nM against Monoglyceride lipase.

For `CCCCCCCCCCCCS(=O)(=O)F` [DODECANESULFONYL FLUORIDE], the outcome with Mus musculus [1], in the assay on Mus musculus [2], in the assay with Mus musculus [4], in the assay on Mus musculus [5], in the assay on Mus musculus [6] and in the assay on Mus musculus [7] was Active. For the same molecule, on Monoglyceride lipase, the IC50 turned out to be 200 nM.

The molecule `CCOP(=O)(OCC)Oc1nc(Cl)c(Cl)cc1Cl` returned a Bmax in [8] of 0.17 pmol/mg. Besides, the outcome in assay [9] was inactive.

Regarding `CCCCCCCCCCCCP(=O)(OCC)Oc1nc(Cl)c(Cl)cc1Cl` (stereo not drawn), the result with Mus musculus [1], in the assay with Mus musculus [2], with Mus musculus [4], with Mus musculus [5], in the assay with Mus musculus [6] and in the assay with Mus musculus [7] was inactive. Moreover, the IC50 stood at 42 nM in assay [3], 14 nM on Cannabinoid receptor 1 and 0.14 nM against Monoglyceride lipase.

As to `CCCCCCCCCCCCP(=O)(Oc1ccc([N+](=O)[O-])cc1)OC(C)C` (stereo not drawn), the IC50 in assay [3] was 3 nM; at Cannabinoid receptor 1, 12 nM; against Monoglyceride lipase, 0.28 nM.
